ChEMBL document CHEMBL2021913, “Synthesis and biological evaluation of some novel thiazole substituted benzotriazole derivatives” (2012)
Converted amounts (≈) assume the structure as drawn. The source made the active and inactive calls. The rule behind the calls is not given here.

Key:
Assay type in all cases: functional
[1] = tested on: Pseudomonas aeruginosa; test: Antimicrobial activity against Pseudomonas aeruginosa 2036 at 35 degC after 18 to 24 hrs by NCCLS method based antimicrobial assay; details: for MBC: read-out: MBC99.9
[2] = tested on: Staphylococcus aureus; test: Antimicrobial activity against Staphylococcus aureus 2079 at 128 ug/disc at 35 degC after 24 hrs by agar-well diffusion assay; details: for zone of inhibition at 128 µg/disc: Staphylococcus aureus, 2079, 24 h, read-out: DIZ
Procedure, shortened: (§1)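 Agar-well diffusion: 24 h bacterial cultures adjusted to 0.5 McFarland (1.5 × 10⁸ CFU/mL) and mixed into molten Mueller-Hinton agar before pouring. 6 mm wells punched and each filled with 50 µL of compound stock or control. Plates incubated 35 °C for 24 h. Zone of growth inhibition diameter measured with vernier caliper.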

[3] = tested on: Escherichia coli; test: Antimicrobial activity against Escherichia coli 2109 at 128 ug/disc at 35 degC after 24 hrs by agar-well diffusion assay; details: for zone of inhibition at 128 µg/disc: Escherichia coli, 2109, 24 h, read-out: DIZ; procedure, shortened: as §1
[4] = tested on: Staphylococcus aureus; test: Antimicrobial activity against Staphylococcus aureus 2079 at 35 degC after 18 to 24 hrs by NCCLS method based antimicrobial assay; details: for MBC: read-out: MBC99.9
[5] = tested on: Bacillus subtilis; test: Antimicrobial activity against Bacillus subtilis 2250 at 128 ug/disc at 35 degC after 24 hrs by agar-well diffusion assay; details: for zone of inhibition at 128 µg/disc: Bacillus subtilis, 2250, 24 h, read-out: DIZ; procedure, shortened: as §1
[6] = tested on: Pseudomonas aeruginosa; test: Antimicrobial activity against Pseudomonas aeruginosa 2036 at 128 ug/disc at 35 degC after 24 hrs by agar-well diffusion assay; details: for zone of inhibition at 128 µg/disc: Pseudomonas aeruginosa, 2036, 24 h, read-out: DIZ; procedure, shortened: as §1
[7] = tested on: Candida albicans; test: Antimicrobial activity against Candida albicans 3471 at 128 ug/disc at 37 degC after 24 to 72 hrs by agar-well diffusion assay; details: for zone of inhibition at 128 µg/disc: read-out: DIZ
Procedure, shortened: (§2)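 Potato dextrose agar base plates overlaid with seeded agar cooled to 40 °C and inoculated with spores from 10-day cultures, final 1 × 10⁶ spores/mL. Compounds dissolved in DMSO at 128 µg/mL and applied on 6 mm filter-paper discs placed on chilled seeded medium. Nystatin positive control, DMSO negative control. Incubation 24–72 h at 37 °C. Inhibition zone diameter read by vernier caliper.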

[8] = tested on: Escherichia coli; test: Antimicrobial activity against Escherichia coli 2109 at 35 degC after 18 to 24 hrs by NCCLS method based antimicrobial assay; details: for MBC: read-out: MBC99.9
[9] = tested on: Aspergillus niger; test: Antimicrobial activity against Aspergillus niger 545 at 128 ug/disc at 37 degC after 24 to 72 hrs by agar-well diffusion assay; details: read-out: DIZ; procedure, shortened: as §2
[10] = tested on: Candida albicans; test: Antimicrobial activity against Candida albicans 3471 at 35 degC after 48 hrs by CLSI method based antimicrobial assay; details: for MFC: read-out: MFC99.9
Procedure, shortened: (§3)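 Broth microdilution following CLSI guidelines over 256 to 1 µg/mL. MIC90 is the lowest concentration completely inhibiting growth. For MFC, 0.1 mL from each tube spread on agar and CFU counted after 48 h at 35 °C; MFC is lowest concentration killing 99.9% of inoculum. MFC/MIC ratio calculated: […], ≤4 as fungicidal.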

[11] = tested on: Bacillus subtilis; test: Antimicrobial activity against Bacillus subtilis 2250 at 35 degC after 18 to 24 hrs by NCCLS method based antimicrobial assay; details: for MBC: read-out: MBC99.9
[12] = tested on: Aspergillus niger; test: Ratio of MFC99.9 to MIC90 for Aspergillus niger 545 at 35 degC after 48 hrs by CLSI method based antimicrobial assay; procedure, shortened: as §3
[13] = tested on: Aspergillus niger; test: Antimicrobial activity against Aspergillus niger 545 at 35 degC after 48 hrs by CLSI method based antimicrobial assay; details: for MFC: read-out: MFC99.9; procedure, shortened: as §3
[14] = tested on: Candida albicans; test: Ratio of MFC99.9 to MIC90 for Candida albicans 3471 at 35 degC after 48 hrs by CLSI method based antimicrobial assay; procedure, shortened: as §3

| Compound | MIC [1] | diameter of the inhibition zone (DIZ) [2] | zone of inhibition at 128 µg/disc [3] | MBC99.9 [4] | MIC [4] | diameter of the inhibition zone (DIZ) [5] | MIC [8] | MBC [8] | zone of inhibition at 128 µg/disc [9] | MBC99.9 [11] | MIC [11] | Ratio [12] | MIC ([13]; Aspergillus niger, 545, 48 h) | MFC ([13]; Aspergillus niger, 545, 48 h) | zone of inhibition at 128 µg/disc [7] | Ratio [14] | MIC ([10]; Candida albicans, 3471, 48 h) | MFC ([10]; Candida albicans, 3471, 48 h) | MBC [1] | zone of inhibition at 128 µg/disc [6] | also measured |
| --- | --- | --- | --- | --- | --- | --- | --- | --- | --- | --- | --- | --- | --- | --- | --- | --- | --- | --- | --- | --- | --- |
| FC(F)(F)c1cc(/C(Cn2nnc3ccccc32)=N\Nc2nc(-c3ccc(Cl)cc3)cs2)cc(C(F)(F)F)c1 | inactive | inactive | 18.7 mm | inactive | inactive | inactive | 128 µg/mL (≈ 220 µM) | 256 µg/mL (≈ 441 µM) | 19.7 mm | inactive | inactive | 4 | 16 µg/mL (≈ 27.5 µM) | 64 µg/mL (≈ 110 µM) |  |  |  |  |  |  | MBC99.9 [1]: inactive; diameter of the inhibition zone (DIZ) [6]: inactive; diameter of the inhibition zone (DIZ) [7]: inactive; MFC99.9 [10]: inactive; MIC [10]: inactive |
| O=[N+]([O-])c1ccc(/C(Cn2nnc3ccccc32)=N\Nc2nc(-c3cc(C(F)(F)F)cc(C(F)(F)F)c3)cs2)cc1 | inactive | inactive | 15 mm | inactive | inactive | inactive | 128 µg/mL (≈ 216 µM) | 256 µg/mL (≈ 433 µM) | 17.9 mm | inactive | inactive | 2 | 32 µg/mL (≈ 54.1 µM) | 64 µg/mL (≈ 108 µM) | 19 mm | 2 | 128 µg/mL (≈ 216 µM) | 256 µg/mL (≈ 433 µM) |  |  | MBC99.9 [1]: inactive; diameter of the inhibition zone (DIZ) [6]: inactive |
| O=[N+]([O-])c1ccc(-c2csc(N/N=C(/Cn3nnc4ccccc43)c3ccc(Cl)cc3)n2)cc1 | 64 µg/mL (≈ 131 µM) | inactive |  | inactive | inactive | inactive | inactive |  | 13.6 mm | inactive | inactive | 2 | 128 µg/mL (≈ 261 µM) | 256 µg/mL (≈ 523 µM) |  |  |  |  | 128 µg/mL (≈ 261 µM) | 16.4 mm | diameter of the inhibition zone (DIZ) [3]: inactive; diameter of the inhibition zone (DIZ) [7]: inactive; MBC99.9 [8]: inactive; MFC99.9 [10]: inactive; MIC [10]: inactive |
| Fc1ccc(/C(Cn2nnc3ccccc32)=N\Nc2nc(-c3cc(C(F)(F)F)cc(C(F)(F)F)c3)cs2)cc1 | inactive |  |  |  | 128 µg/mL (≈ 227 µM) |  | inactive |  | 17.5 mm |  | 32 µg/mL (≈ 56.7 µM) | 4 | 32 µg/mL (≈ 56.7 µM) | 128 µg/mL (≈ 227 µM) | 17.4 mm | 2 | 32 µg/mL (≈ 56.7 µM) | 64 µg/mL (≈ 113 µM) |  |  | MBC99.9 [1]: inactive; zone of inhibition at 128 µg/disc [2]: 19.2 mm; diameter of the inhibition zone (DIZ) [3]: inactive; MBC [4]: 128 µg/mL (≈ 227 µM); zone of inhibition at 128 µg/disc [5]: 24.1 mm; diameter of the inhibition zone (DIZ) [6]: inactive; MBC99.9 [8]: inactive; MBC [11]: 64 µg/mL (≈ 113 µM) |
| O=[N+]([O-])c1ccc(-c2csc(N/N=C(/Cn3nnc4ccccc43)c3ccc(F)cc3)n2)cc1 | inactive | inactive |  | inactive | inactive |  | inactive |  | 16.2 mm |  | 128 µg/mL (≈ 270 µM) | 4 | 32 µg/mL (≈ 67.6 µM) | 128 µg/mL (≈ 270 µM) | 18.7 mm | 2 | 32 µg/mL (≈ 67.6 µM) | 64 µg/mL (≈ 135 µM) |  |  | MBC99.9 [1]: inactive; diameter of the inhibition zone (DIZ) [3]: inactive; zone of inhibition at 128 µg/disc [5]: 14.9 mm; diameter of the inhibition zone (DIZ) [6]: inactive; MBC99.9 [8]: inactive; MBC [11]: 256 µg/mL (≈ 541 µM) |
| Fc1ccc(-c2csc(N/N=C(/Cn3nnc4ccccc43)c3ccc(Cl)cc3)n2)cc1 | 128 µg/mL (≈ 276 µM) |  | 17.6 mm |  | 64 µg/mL (≈ 138 µM) |  | 64 µg/mL (≈ 138 µM) | 128 µg/mL (≈ 276 µM) | 20.1 mm |  | 128 µg/mL (≈ 276 µM) | 2 | 16 µg/mL (≈ 34.6 µM) | 32 µg/mL (≈ 69.1 µM) | 21.3 mm | 4 | 16 µg/mL (≈ 34.6 µM) | 64 µg/mL (≈ 138 µM) | 256 µg/mL (≈ 553 µM) | 14.3 mm | zone of inhibition at 128 µg/disc [2]: 24.7 mm; MBC [4]: 32 µg/mL (≈ 69.1 µM); zone of inhibition at 128 µg/disc [5]: 16.9 mm; MBC [11]: 128 µg/mL (≈ 276 µM) |
| Fc1ccc(/C(Cn2nnc3ccccc32)=N\Nc2nc(-c3ccc(Cl)cc3)cs2)cc1 | 64 µg/mL (≈ 138 µM) |  |  |  | 32 µg/mL (≈ 69.1 µM) | inactive | inactive |  | 21.4 mm | inactive | inactive | 1 | 16 µg/mL (≈ 34.6 µM) | 16 µg/mL (≈ 34.6 µM) | 20.2 mm | 4 | 16 µg/mL (≈ 34.6 µM) | 64 µg/mL (≈ 138 µM) | 64 µg/mL (≈ 138 µM) | 19.1 mm | zone of inhibition at 128 µg/disc [2]: 25.9 mm; MBC [4]: 32 µg/mL (≈ 69.1 µM); MBC99.9 [8]: inactive |
| Fc1ccc(-c2csc(N/N=C(/Cn3nnc4ccccc43)c3ccc(Br)cc3)n2)cc1 | 32 µg/mL (≈ 63.1 µM) | inactive | 18.7 mm | inactive | inactive | inactive | 128 µg/mL (≈ 252 µM) | 128 µg/mL (≈ 252 µM) | 17.6 mm | inactive | inactive | 2 | 32 µg/mL (≈ 63.1 µM) | 64 µg/mL (≈ 126 µM) | 16.8 mm | 4 | 32 µg/mL (≈ 63.1 µM) | 128 µg/mL (≈ 252 µM) | 64 µg/mL (≈ 126 µM) | 19.8 mm |  |
| Fc1ccc(/C(Cn2nnc3ccccc32)=N\Nc2nc(-c3ccc(F)cc3)cs2)cc1 | 128 µg/mL (≈ 287 µM) |  | 15 mm |  | 64 µg/mL (≈ 143 µM) |  | 128 µg/mL (≈ 287 µM) | 128 µg/mL (≈ 287 µM) | 19.1 mm |  | 64 µg/mL (≈ 143 µM) | 4 | 16 µg/mL (≈ 35.8 µM) | 64 µg/mL (≈ 143 µM) | 21.1 mm | 2 | 16 µg/mL (≈ 35.8 µM) | 32 µg/mL (≈ 71.7 µM) | 256 µg/mL (≈ 573 µM) | 11.8 mm | zone of inhibition at 128 µg/disc [2]: 20.1 mm; MBC [4]: 128 µg/mL (≈ 287 µM); MBC [11]: 128 µg/mL (≈ 287 µM) |
| NYSTATIN |  |  |  |  |  |  |  |  |  |  |  | 2 |  |  |  | 2 |  |  |  |  | MFC99.9 [10]: 32 µg/mL; MIC [10]: 16 µg/mL; MFC99.9 [13]: 32 µg/mL; MIC [13]: 16 µg/mL |
| Clc1ccc(-c2csc(N/N=C(/Cn3nnc4ccccc43)c3ccc(Br)cc3)n2)cc1 | 16 µg/mL (≈ 30.5 µM) | inactive | 21.8 mm | inactive | inactive | inactive | 64 µg/mL (≈ 122 µM) | 128 µg/mL (≈ 244 µM) | 15.2 mm | inactive | inactive | 2 | 64 µg/mL (≈ 122 µM) | 128 µg/mL (≈ 244 µM) |  |  |  |  | 32 µg/mL (≈ 61.1 µM) | 21.2 mm | diameter of the inhibition zone (DIZ) [7]: inactive; MFC99.9 [10]: inactive; MIC [10]: inactive |
| Clc1ccc(/C(Cn2nnc3ccccc32)=N\Nc2nc(-c3ccc(Cl)cc3)cs2)cc1 | 128 µg/mL (≈ 267 µM) |  |  |  | 64 µg/mL (≈ 134 µM) |  | inactive |  | 18.2 mm |  | 32 µg/mL (≈ 66.8 µM) | 1 | 32 µg/mL (≈ 66.8 µM) | 32 µg/mL (≈ 66.8 µM) | 21 mm | 2 | 16 µg/mL (≈ 33.4 µM) | 32 µg/mL (≈ 66.8 µM) | 128 µg/mL (≈ 267 µM) | 11.3 mm | zone of inhibition at 128 µg/disc [2]: 27.9 mm; MBC [4]: 32 µg/mL (≈ 66.8 µM); zone of inhibition at 128 µg/disc [5]: 25.1 mm; MBC99.9 [8]: inactive; MBC [11]: 64 µg/mL (≈ 134 µM) |
